Assay [1] has as its system L1210. As to the kind of experiment: Antitumor activity in the mice with intraperitoneal implanted L1210 lymphoid leukemia at the dose of 18 and 27.7 mg/kg/day x 5 was determined as mean survival of treated group compared to untreated; 13/9. The format is functional, Mus musculus. In outline:
(§1)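 C3D2F1/J female mice (C3H/HeJ female × DBA/2J male), groups of six to eight, average weight 25 g. Inoculated ip with 1 × 10^6 L1210 ascites cells taken from DBA/2Ha donor mice bearing 3-5 day old tumors. Compounds were dissolved in 0.154 N NaOH, neutralized with 0.154 N HCl (final 0.9% NaCl), and given ip daily for 5 days from 24 h post-implant. Median survival T/C; ILS = (T/C − 1) × 100; 30-day survivors counted.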

Assay [2] has as its system L1210. As to the kind of experiment: Antitumor activity in mice with intraperitoneal implanted L1210 lymphoid leukemia at the dose 9.2 and 13.2 mg/kg/day x 5 was determined as weight change (g/mouse) on 8th day. The format is functional. In outline: (§2)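 C3D2F1/J female mice (C3H/HeJ × DBA/2J), groups of six to eight, average 25 g, inoculated ip with 1 × 10^6 L1210 ascites cells taken from DBA/2Ha donor mice carrying 3-5 day tumors. Compound dissolved in 0.154 N NaOH, then neutralized with 0.154 N HCl to give 0.9% NaCl. Given ip daily for 5 consecutive days starting 24 h after implantation. Body weight change per mouse recorded on day 8.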

The test system of assay [3] is L1210. As to the kind of experiment: Antitumor activity in mice with intraperitoneal implanted L1210 lymphoid leukemia at the dose 18 and 27.7 mg/kg/day x 5 was determined as weight change (g/mouse) on 8th day. The format is functional. In a few lines:
as §2

Assay [4] deals with L1210. As to the kind of experiment: Antitumor activity in the mice with intraperitoneal implanted L1210 lymphoid leukemia at the dose of 9.2 and 13.2 mg/kg/day x 5 was determined as mean survival of treated group compared to untreated; 15/11. The format is functional, Mus musculus.
For assay [5], the system named is L1210. As to the kind of experiment: Antitumor activity in the mice with intraperitoneal implanted L1210 lymphoid leukemia at the dose 18 and 27.7 mg/kg/day x 5 was determined and number of animals survived on 30 th day were reported; 0/8. The format is functional, Mus musculus. In a few lines: (§3)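 Female C3D2F1/J mice (C3H/HeJ × DBA/2J), groups of six to eight, average weight 25 g. Each mouse got 1 × 10^6 L1210 ascites cells ip, taken from DBA/2Ha donor mice bearing 3-5 day tumors. Compound was dissolved in 0.154 N NaOH and neutralized with 0.154 N HCl (final 0.9% NaCl). Dosed ip daily ×5, starting 24 h after implant. Recorded body weight change on day 8, survival range, median survival and 30-day survivors. ILS = (T/C − 1) × 100.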

The subject of assay [6] is L1210. As to the kind of experiment: Antitumor activity in the mice with intraperitoneal implanted L1210 lymphoid leukemia at the dose 9.2 and 13.2 mg/kg/day x 5 was determined as percentage increase in the life span as compared with control tumor bearers. The format is functional, Mus musculus. In a few lines:
as §1

Assay [7] concerns L1210. As to the kind of experiment: Antitumor activity in the mice with intraperitoneal implanted L1210 lymphoid leukemia at the dose 18 and 27.7 mg/kg/day x 5 was determined as Survival time in days; Range is 9-17 days. The format is functional, Mus musculus. In outline:
as §3

The subject of assay [8] is L1210. As to the kind of experiment: Antitumor activity in the mice with intraperitoneal implanted L1210 lymphoid leukemia at the dose 9.2 and 13.2 mg/kg/day x 5 was determined as Survival time in days; Range is 11-28 days. The format is functional, Mus musculus. In outline: as §1
Assay [9] has as its system L1210. As to the kind of experiment: Antitumor activity in the mice with intraperitoneal implanted L1210 lymphoid leukemia at the dose 18 and 27.7 mg/kg/day x 5 was determined as percentage increase in the life span as compared with control tumor bearers. The format is functional, Mus musculus. In outline:
as §3

Assay [10] has as its system L1210. As to the kind of experiment: Antitumor activity in the mice with intraperitoneal implanted L1210 lymphoid leukemia at the dose 9.2 and 13.2 mg/kg/day x 5 was determined and number of animals survived on 30 th day were reported; 0/6. The format is functional, Mus musculus. In a few lines: as §1

The text below walks through data of ChEMBL document CHEMBL1121364, “Nucleoside conjugates as potential antitumor agents. 3. Synthesis and antitumor activity of 1-(beta-D-arabinofuranosyl)cytosine conjugates of corticosteroids” (1980).

As to `C[C@H]1C[C@@H]2[C@H]([C@@H](O)C[C@@]3(C)[C@H]2CC[C@]3(O)C(=O)CO)[C@@]2(C)C=CC(=O)C=C12.Nc1ccn([C@@H]2O[C@H](CO)[C@@H](O)[C@@H]2O)c(=O)n1`, the T/C in the assay on L1210 [1] is listed as 13; in the assay with L1210 [4] it was 15. Further, the figures for the Weight change in the assay with L1210 [2] and in the assay with L1210 [3] were -2.38 g mouse-1 and -1.38 g mouse-1, respectively. Besides, the Survivors with L1210 [5] and in the assay on L1210 [10] was 0 in each case. Also, the ILS in the assay with L1210 [6] came out at 36%; in the assay with L1210 [9] it was 44%. Moreover, the Survival time was found to be 9 days in the assay with L1210 [7] and 11 days in the assay with L1210 [8].

What is called ILS is the gain in survival time of treated over control animals, in per cent.
